Reference: ChEMBL document CHEMBL5104215, “Synthesis of full-length homodimer αD-VxXXB that targets human α7 nicotinic acetylcholine receptors” (RSC Med Chem, 2022)
The source made the active and inactive calls. No cut-off for these calls is given here. Positions of bridges follow the written chain, without caps; N, C: chain ends. Non-standard residues stand in square brackets, D forms with d. Residues, ends and D or L forms follow the SMILES beside them. Chains are numbered I, II in the order given. Nle = CCCC[C@H](N)C(=O)O

Legend:
[1] = target: Acetylcholine-binding protein (Lymnaea stagnalis, UniProt P58154); test: Displacement of [3H]-epibatidine from recombinant Lymnaea stagnalis Acetylcholine-binding protein by radioligand binding assay
Sequence of Acetylcholine-binding protein (P58154 whole entry): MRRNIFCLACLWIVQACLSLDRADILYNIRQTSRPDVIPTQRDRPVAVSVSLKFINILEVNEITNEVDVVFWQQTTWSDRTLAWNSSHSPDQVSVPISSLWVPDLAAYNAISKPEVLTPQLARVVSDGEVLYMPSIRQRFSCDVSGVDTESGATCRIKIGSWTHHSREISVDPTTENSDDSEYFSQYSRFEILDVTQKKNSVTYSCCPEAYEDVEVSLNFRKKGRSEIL
How it was run: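 Competition binding: peptide concentration series against [3H]-epibatidine bound to recombinantly expressed Ls-AChBP; IC50 taken from concentration–response curves of displacement. Values are means ± SEM of triplicates from three independent experiments.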

[2] = target: T1, Neuronal acetylcholine receptor subunit alpha-7 (Homo sapiens, UniProt P36544); test: Negative allosteric modulation activity at alpha7 nAChR in human SH-SY5Y cells assessed as inhibition of choline induced intracellular calcium by FLIPR assay; format: cell-based
T1 sequence (P36544 whole entry): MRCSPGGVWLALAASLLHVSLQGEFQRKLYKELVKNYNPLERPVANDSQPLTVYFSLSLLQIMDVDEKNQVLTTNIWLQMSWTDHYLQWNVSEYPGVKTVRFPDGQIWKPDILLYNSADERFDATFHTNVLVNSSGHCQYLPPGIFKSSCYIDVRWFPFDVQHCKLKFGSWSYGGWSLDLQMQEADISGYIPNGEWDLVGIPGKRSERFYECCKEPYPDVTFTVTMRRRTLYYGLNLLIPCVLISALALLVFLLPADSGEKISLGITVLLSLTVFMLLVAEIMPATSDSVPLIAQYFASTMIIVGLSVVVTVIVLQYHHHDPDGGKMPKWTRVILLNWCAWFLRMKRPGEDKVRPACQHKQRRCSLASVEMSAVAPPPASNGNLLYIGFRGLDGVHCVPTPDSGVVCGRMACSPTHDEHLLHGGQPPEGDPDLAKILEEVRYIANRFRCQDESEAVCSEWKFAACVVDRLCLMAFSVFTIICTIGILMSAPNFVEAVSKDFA

[3] = target: Acetylcholine-binding protein (Lymnaea stagnalis) (UniProt P58154); test: Displacement of [3H]-epibatidine from recombinant Lymnaea stagnalis Acetylcholine-binding protein assessed as fold change in inhibition of [3H]-epibatidine binding by radioligand binding assay relative to CTD(21-50); settings: filed as negative allosteric modulator
Sequence of Acetylcholine-binding protein (Lymnaea stagnalis) (P58154 whole entry): as the sequence (P58154 whole entry) above
How it was run: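 Competition binding: peptides displaced [3H]-epibatidine from recombinantly expressed Lymnaea stagnalis AChBP. IC50 came from concentration–response curves. The ratio is each peptide's IC50 divided by the IC50 of the CTD(21–50) reference. Data are means ± SEM of triplicates from three independent experiments.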

[4] = target: T1, Neuronal acetylcholine receptor subunit alpha-7; test: Negative allosteric modulation activity at alpha7 nAChR in human SH-SY5Y cells assessed as fold change in inhibition of choline induced intracellular calcium by FLIPR assay relative to CTD(21-50); format: cell-based; settings: filed as negative allosteric modulator
[5] = target: Acetylcholine-binding protein (Lymnaea stagnalis) (UniProt P58154); test: Displacement of [3H]-epibatidine from recombinant Lymnaea stagnalis Acetylcholine-binding protein assessed as inhibition of [3H]-epibatidine binding at 40 uM by radioligand saturation binding assay
How it was run: (§1)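 Saturation binding of [3H]-epibatidine to recombinantly expressed Ls-AChBP was run without peptide and with a fixed peptide concentration (20 μM or 40 μM, depending on the peptide). Data are means ± SEM of triplicates from three independent experiments.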

[6] = target: Acetylcholine-binding protein (Lymnaea stagnalis) (UniProt P58154); test: Displacement of [3H]-epibatidine from recombinant Lymnaea stagnalis Acetylcholine-binding protein assessed as inhibition of [3H]-epibatidine binding by radioligand saturation binding assay; settings: filed as negative allosteric modulator; how it was run: as §1
[7] = target: Acetylcholine-binding protein (Lymnaea stagnalis) (UniProt P58154); test: Displacement of [3H]-epibatidine from recombinant Lymnaea stagnalis Acetylcholine-binding protein assessed as inhibition of [3H]-epibatidine binding at 20 uM by radioligand saturation binding assay; how it was run: as §1

SMILES | IC50 [1] [µM] | IC50 [2] [µM] | fold change (FC) [3] | fold change (FC) [4] | inhibition [5] [%] | Activity [6] | inhibition [7] [%]
CCCC[C@@H]1N[C@@H](CO)C(=O)NCC(=O)N[C@H]2CSSC[C@@H]3NC(=O)[C@H](C(C)C)NC(=O)[C@H](Cc4ccc(O)cc4)NC(=O)[C@H](Cc4cnc[nH]4)NC(=O)[C@H](Cc4c[nH]c5ccccc45)NC(=O)[C@H](CCCNC(=N)N)NC(=O)[C@H](CCCNC(=N)N)NC(=O)CNC(=O)[C@H](Cc4cnc[nH]4)NC(=O)CNC(=O)[C@@H]4CSSC[C@H](NC(=O)[C@@H]5CCCN5C(=O)[C@H](CCCNC(=N)N)NC(=O)[C@H](CC(N)=O)NC(=O)CNC(=O)[C@H](CSSC[C@H](NC(=O)[C@@H]5CCCN5C(=O)CN)C(=O)N[C@@H](CO)C(=O)N4)NC(=O)[C@H]([C@@H](C)O)NC3=O)C(=O)N[C@@H](CSSC[C@@H](C(=O)O)NC(=O)[C@H](CCCNC(=N)N)NC(=O)[C@H]([C@@H](C)O)NC(=O)[C@H](CCCNC(=N)N)N[C@@H](CCCC)C(=O)NC2=O)C(=O)NC1=O | 10 | 0.023 | 2 | 8 | 29 | Active | 
CCCC[C@@H]1NC(=O)[C@H](CO)NC(=O)CNC(=O)[C@@H](NC(=O)[C@H](CCCC)NC(=O)[C@H](CCCNC(=N)N)NC(=O)[C@@H](N)[C@@H](C)O)CSSC[C@@H]2NC(=O)[C@H]([C@@H](C)O)NC(=O)[C@@H]3CSSC[C@@H](C(=O)N4CCC[C@H]4C(=O)NCC(=O)O)NC(=O)[C@H](CO)NC(=O)[C@H](CSSC[C@H](NC(=O)[C@H](CO)NC1=O)C(=O)N1CCC[C@H]1C(=O)N[C@@H](CCCNC(=N)N)C(=O)N[C@@H](CC(N)=O)C(=O)NCC(=O)N3)NC(=O)CNC(=O)[C@H](Cc1cnc[nH]1)NC(=O)CNC(=O)[C@H](CCCNC(=N)N)NC(=O)[C@H](CCCNC(=N)N)NC(=O)[C@H](Cc1c[nH]c3ccccc13)NC(=O)[C@H](Cc1cnc[nH]1)NC(=O)[C@H](Cc1ccc(O)cc1)NC(=O)[C@H](C(C)C)NC2=O (H-TR[Nle]CGS[Nle]SCPRNGCTCVYHWRRGHGCSCPG-OH; disulfide 4-16, 9-26, 14-28) | 20 | 0.176 |  |  |  | Active | 20
CC[C@H](C)[C@@H]1NC(=O)[C@H](CC(N)=O)NC(=O)[C@H]([C@@H](C)O)NC(=O)[C@H](CCCNC(=N)N)NC(=O)[C@H](CC(=O)O)NC(=O)[C@H](CO)NC(=O)[C@@H]2CCCN2C(=O)[C@H](Cc2c[nH]c3ccccc23)NC(=O)CNC(=O)[C@H](CCCNC(=N)N)NC(=O)[C@@H](N)CSSC[C@H](N)C(=O)N[C@@H]([C@@H](C)CC)C(=O)N[C@@H]([C@@H](C)CC)C(=O)N[C@@H](CC(N)=O)C(=O)N[C@@H]([C@@H](C)O)C(=O)N[C@@H](CCCNC(=N)N)C(=O)N[C@@H](CC(=O)O)C(=O)N[C@@H](CO)C(=O)N2CCC[C@H]2C(=O)N[C@@H](Cc2c[nH]c3ccccc23)C(=O)NCC(=O)N[C@@H](CCCNC(=N)N)C(=O)N[C@H](C(=O)O)CSSC[C@@H](C(=O)O)NC(=O)[C@H]([C@@H](C)CC)NC1=O (I: H-CIINTRDSPWGRC-OH / II: H-CRGWPSDRTNIIC-OH; disulfide I:1-II:1, I:13-II:13) |  | 46 |  |  |  |  | 
CC[C@H](C)[C@@H]1NC(=O)[C@H](CC(N)=O)NC(=O)[C@H]([C@@H](C)O)NC(=O)[C@H](CCCNC(=N)N)NC(=O)[C@H](CC(=O)O)NC(=O)[C@H](CO)NC(=O)[C@@H]2CCCN2C(=O)[C@H](Cc2c[nH]c3ccccc23)NC(=O)CNC(=O)[C@H](CCCNC(=N)N)NC(=O)[C@@H](N)CSSC[C@H](NC(=O)[C@H](CCC(=O)O)NC(=O)[C@H](CO)NC(=O)[C@H](CCC(=O)O)NC(=O)[C@H](CC(=O)O)NC(=O)[C@@H](N)CC(=O)O)C(=O)N[C@@H]([C@@H](C)CC)C(=O)N[C@@H]([C@@H](C)CC)C(=O)N[C@@H](CC(N)=O)C(=O)N[C@@H]([C@@H](C)O)C(=O)N[C@@H](CCCNC(=N)N)C(=O)N[C@@H](CC(=O)O)C(=O)N[C@@H](CO)C(=O)N2CCC[C@H]2C(=O)N[C@@H](Cc2c[nH]c3ccccc23)C(=O)NCC(=O)N[C@@H](CCCNC(=N)N)C(=O)N[C@H](C(=O)O)CSSC[C@@H](C(=O)N[C@@H](CCC(=O)O)C(=O)N[C@@H](CO)C(=O)N[C@@H](CCC(=O)O)C(=O)N[C@@H](CC(=O)O)C(=O)N[C@@H](CC(=O)O)C(=O)O)NC(=O)[C@H]([C@@H](C)CC)NC1=O (I: H-CRGWPSDRTNIICESEDD-OH / II: H-DDESECIINTRDSPWGRC-OH; disulfide I:1-II:6, I:13-II:18) |  | 35 |  |  |  |  | 
